Source: ChEMBL document CHEMBL1142174, “Pyrazinoic acid and its n-propyl ester inhibit fatty acid synthase type I in replicating tubercle bacilli” (2007)
In brackets after ≈: the same amount, converted by molar mass.

What was measured:
[1] = system: Mycobacterium tuberculosis; assay: Inhibition of fatty acid synthase 1 in Mycobacterium tuberculosis assessed as incorporation of [1-14C]acetate in C16 biosynthesis at 1250 ug/ml at pH 6.0
In short: (§1)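 M. tuberculosis was grown from frozen stock in 7H12 to OD600 0.3–0.4, diluted 10-fold and grown 48–72 h more. 10-ml aliquots (OD600 0.2–0.25) were pelleted and resuspended in fresh drug-containing medium for 12 h. Cells were labelled with [1-14C]acetate (1 μCi/ml) for 6 h. Soluble lipids were extracted and saponified, and 14C-labelled C16 was quantified.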

[2] = system: Mycobacterium tuberculosis; assay: Inhibition of fatty acid synthase 1 in Mycobacterium tuberculosis assessed as incorporation of [1-14C]acetate in C16 biosynthesis at 250 ug/ml at pH 5.5; in short: as §1
[3] = system: Mycobacterium tuberculosis; assay: Antimicrobial activity against Mycobacterium tuberculosis at pH 6.8 by broth microdilution test; assay type: functional
In short: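 Broth macrodilution MIC with an inoculum of 10^5 CFU/ml. Medium was Middlebrook 7H9 with 10% OADC, 0.2% glycerol and 0.05% Tween 80. Medium pH was set to 6 or 6.8 with 4.25% phosphoric acid or 5% dibasic potassium phosphate.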

[4] = system: Mycobacterium tuberculosis; assay: Antimicrobial activity against Mycobacterium tuberculosis at pH 6 by broth microdilution test; assay type: functional
[5] = system: Mycobacterium tuberculosis; assay: Inhibition of fatty acid synthase 1 in Mycobacterium tuberculosis assessed as incorporation of [1-14C]acetate in C16 biosynthesis at 250 ug/ml; in short: as §1
[6] = system: Mycobacterium tuberculosis; assay: Inhibition of fatty acid synthase 1 in Mycobacterium tuberculosis assessed as incorporation of [1-14C]acetate in C16 biosynthesis at 1200 ug/ml at pH 6.0; in short: as §1
[7] = system: Mycobacterium tuberculosis; assay: Inhibition of fatty acid synthase 1 in Mycobacterium tuberculosis assessed as incorporation of [1-14C]acetate in C16 biosynthesis at 800 ug/ml; in short: as §1

## O=C(O)c1cnccn1 [PYRAZINOIC ACID]
[1]
  inhibition: 60%
[2]
  inhibition: 60%
[3]
  MIC: 300 µg/mL (≈ 2420 µM)
[4]
  MIC: 100 µg/mL (≈ 806 µM)

## NC(=O)c1cnc(Cl)cn1
[5]
  inhibition: 94%

## NC(=O)c1cnccn1
[6]
  inhibition: 88%

## CCCOC(=O)c1cnccn1
[7]
  inhibition: 96%
[3]
  MIC: 80 µg/mL (≈ 481 µM)
[4]
  MIC: 60 µg/mL (≈ 361 µM)
